Screening results from PubChem.
Hck Nef HTS: blocks Nef-activated human Hck kinase. Recombinant Hck-YEEI plus Nef, Z-Lyte FRET kinase assay. inhibition, % at 20 µM. hit rate 0.68% among 220,000;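 active = Hck-Nef kinase inhibition above about 50%, limit read from the data; inactive = inhibition below that limit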;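 also: 0% = DMSO with Hck plus Nef and 100% = Hck alone without Nef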
Target sequence (P08631 whole entry, looked up): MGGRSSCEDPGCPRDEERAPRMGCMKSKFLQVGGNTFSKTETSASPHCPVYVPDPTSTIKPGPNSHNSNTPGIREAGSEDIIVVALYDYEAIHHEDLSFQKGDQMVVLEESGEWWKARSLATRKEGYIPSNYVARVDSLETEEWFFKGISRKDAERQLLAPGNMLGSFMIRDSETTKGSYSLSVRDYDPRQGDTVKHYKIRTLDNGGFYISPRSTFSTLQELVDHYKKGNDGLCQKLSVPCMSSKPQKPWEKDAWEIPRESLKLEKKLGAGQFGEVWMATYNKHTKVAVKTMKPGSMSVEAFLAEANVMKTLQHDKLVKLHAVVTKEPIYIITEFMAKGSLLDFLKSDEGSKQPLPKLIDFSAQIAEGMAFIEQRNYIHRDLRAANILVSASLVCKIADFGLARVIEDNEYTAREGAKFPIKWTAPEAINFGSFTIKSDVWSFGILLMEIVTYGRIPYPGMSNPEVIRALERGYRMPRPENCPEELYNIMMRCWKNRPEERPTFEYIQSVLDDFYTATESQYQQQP
Runt-CBFb FRET: Runt domain-CBFb interaction inhibition; Cerulean-Runt/Venus-CBFb FRET ratio 530/480, 1 h; inhibition, % at 20 µM; hit rate 0.46% among 220,000;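 active = inhibition over about 50% at 20 µM in the single-dose screen, limit read from the data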;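 also: 0% = DMSO wells and 100% = excess unlabeled CBFb competitor control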
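Schedule: protein complex preformed 1 h, compound exposure 1 h, room temperature, dark; test system: Cerulean-labeled Runt domain protein; amount: 100 nM per protein; buffer or medium: Tris 50 mM pH 7.5, KCl, K2SO4, 0.01% BSA; read-out: loss of energy transfer signal; detection: FRET fluorescence; controls: 5 µM unlabeled CBFb as full-inhibition high control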
RanGTP-Imp inh: disruptors of Ran-importin-beta complex formation – biochemical, FRET, CFP-Ran, YFP-importin-beta, homogeneous, primary screen. cell-free CFP-Ran/YFP-importin-beta FRET ratio. inhibition, % (no concentration beside the values). hit rate 1.1% among 300,000;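 active = more than half of the replicate wells show a fall in the fluorescence ratio signal beyond about 16%, limit read from the data, passing the limit was not always enough; inconclusive = exactly half of the replicate wells pass the set limit; inactive = fewer than half of replicates pass the limit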;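 also: 0% = DMSO wells and 100% = Ran loaded with GDP instead of GTP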
Runt-SMMHC FRET: Runt domain-CBFb-SMMHC interaction inhibition. Q01196+Q13951. Cerulean-Runt/Venus-CBFb-SMMHC FRET ratio 530/480, 1 h. inhibition, % at 20 µM. hit rate 0.74% among 220,000;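 active = mean inhibition across duplicate retests at 20 µM reaching about 50%, limit read from the data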;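 also: 0% = DMSO wells and 100% = wells with excess untagged CBFb-SMMHC; inhibitors lower the FRET ratio by blocking Runt binding to CBFb-SMMHC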
RUNX1 CBFb TR: inhibitors of human RUNX1 Runt domain binding to CBFb. shares compounds with Runt-CBFb FRET. TR-FRET RUNX1 Runt domain-CBFb binding. inhibition, % at 20 µM. hit rate 20% among 480. AID 1502; in the data active = inhibition above about 40%
YIC counter: counter-screen: alters YIC FRET probe signal. shares compounds with RanGTP-Imp inh. Purified YIC probe, intramolecular FRET ratio YFP/CFP. IC50, µM. hit rate 40% among 1,000;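 active = fitted half-maximal inhibitory concentration no more than tenfold above the top dose tested; inconclusive = flat fit with 30 to 70% activity, or poor fit; inactive = half-maximal concentration beyond tenfold above the top dose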
Hck-Nef confirm: confirmation of Hck-Nef kinase inhibitors; hit rate 28% among 1,300; calls only at 10 µM; shares compounds with Hck Nef HTS; Recombinant Hck-YEEI:Nef, Z-Lyte FRET kinase assay;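 active = average inhibition of at least 50%, with Z-scores no higher than 3 in both the phospho-tyrosine peptide and fluorescence counterscreens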
* hit, by the source's call; i = inactive; ? = inconclusive; . = no result shown; + = active, no number. Compounds with a hit are over-represented: about 1.9% of the library has one in this group of screens.

SMILES	Hck Nef HTS	Runt-CBFb FRET	RanGTP-Imp inh	Runt-SMMHC FRET	RUNX1 CBFb TR	others
CC(C)c1ccc(NC(=O)CCN2C(=O)[C@@H]3Cc4ccccc4CN3C2=O)cc1	.	.	3.8	.	.
COCC(C)OC(=O)c1c(N)n(CC(C)C)c2nc3ccccc3nc12 (stereo unspecified)	33.2	62.6*	21.3*	125.9*	32.9	YIC counter=25.6*
O=S(=O)(Nc1ccc(-c2nc3cccnc3s2)cc1)c1ccccc1F	+	80.8*	9.3	146.1*	-2.4
CCCCNC(=O)c1cc2c(=O)n3cccc(C)c3nc2n1C	.	5.1	.	19.3	.
CN(C)Cc1c(O)ccc2c3c(c(=O)oc12)CCCCC3	75.9*	70.0*	20.2*	136.0*	4.4	YIC counter=21.6*
CC1CCCC(C)N1CCCNC(=O)c1csc2c1CCCCC2 (stereo unspecified)	.	.	5.4	.	.
N#CC1=C2SCCN2C(=O)C(C#N)C12CCCCC2 (stereo unspecified)	1.5	55.6*	3.9	-3.0	1.1
OCCN1CCN(C(=S)c2ccc(Cl)cc2)CC1	5.6	53.1*	5.5	39.5	11.1
Cc1ccc(C(=O)NNc2c3ccccc3nc3ccccc23)cc1	8.4	73.0*	39.2*	27.7	-8.8	YIC counter=>50
CNc1c(NS(=O)(=O)c2ccc(F)cc2)c(=O)oc2ccccc12	.	.	0.4	.	.
CCNc1ccc2c(Cl)cc(=O)oc2c1	51.9*	54.6*	36.4*	95.3*	6.6	Hck-Nef confirm=i
Cc1[nH]c2ccccc2c1C(=O)C(=O)NC1CC1	.	.	6.0	.	.
N#C/C(=C\c1ccc(Cl)cc1)C(=O)Nc1cccnc1	7.0	-0.7	5.0	27.4	.
COc1ccc(S(=O)(=O)N(C(=O)c2ccco2)c2cc3sc(=O)oc3c3ccccc23)cc1	3.3	8.9	3.9	43.4	.
COc1ccc(C(=O)Oc2ccc3oc(=O)sc3c2)cc1	2.1	64.8*	1.4	39.9	0.1
O=C(Oc1cc2oc(=O)c3c(c2cc1Cl)CCCC3)c1ccco1	82.8*	67.8*	-2.9	120.1*	36.5
Cc1ccc(N2C(=O)C(Cl)=C(N3CCOCC3)C2=O)cc1Cl	33.0	64.8*	0.5	53.6*	19.8
C=CCNC(=O)Cn1c(=O)c2c(ncn2CCC(C)C)n(Cc2ccccc2)c1=O	.	.	-3.3	.	.
COC(=O)N(C)C[C@H]1OCc2cn(nn2)CCCC(=O)N([C@@H](C)CO)C[C@H]1C	.	.	.	.	.	YIC counter=>50
COc1ccc(-n2c(N)c(C(=O)NCc3ccco3)c3nc4ccccc4nc32)cc1	68.9*	50.7*	37.4*	120.0*	21.3	Hck-Nef confirm=i
CCOC(=O)N1CCN(C(=O)c2c(Cl)cnn2C)CC1	.	.	2.0	.	.
COc1ccc(C(=O)N2CCCC(CCC(=O)NCc3ccccc3F)C2)c(OC)n1 (stereo unspecified)	.	.	1.4	.	.
CCOC(=O)C1=C(C)N(c2ccc(OC)cc2)C(=O)/C1=C\c1ccc(O)c(OCC)c1	-309.3	65.2*	-12.2	-4.1	32.2
CC(C)OC(=O)c1c(N)n(CCCN2CCOCC2)c2nc3ccccc3nc12	25.5	65.1*	25.4*	83.8*	32.5	YIC counter=31.3*
O=C1C2CC=C(Cl)CC2C(=O)N1c1ncn[nH]1 (stereo unspecified)	0.4	-3.1	2.1	-5.1	.
SMILES	Hck Nef HTS	Runt-CBFb FRET	RanGTP-Imp inh	Runt-SMMHC FRET	RUNX1 CBFb TR	others
CCOCCCNC(=S)NCCNc1nc2c(C)cccc2cc1C#N	11.1	68.3*	20.7*	92.6*	30.3	YIC counter=32*
CCC(=O)c1ccc(OC(=O)N2CCOCC2)cc1	.	.	-1.9	.	.
CN(C)S(=O)(=O)c1ccc(N=Cc2c(C(F)(F)F)[nH]n(C)c2=O)cc1	-0.8	0.3	-0.6	-2.8	.
CCOc1ccccc1NC(=O)C(OC(=O)c1cc(C)oc1C)c1ccccc1 (stereo unspecified)	7.1	54.0*	-4.7	3.2	-13.3
CCOC(=O)C1=C(C)N(c2ccccc2)C(=O)/C1=C\c1ccc(O)c(OC)c1	-46.7	54.9*	3.2	-3.5	59.6*
COc1ccc(-c2c(C(F)(F)F)nn(C)c2NC(=O)CSCC(=O)O)cc1	20.6	0.2	-1.7	-1.6	.
CCOc1ccc(C(=O)C(C)OC(=O)c2nc(Cl)ccc2Cl)cc1 (stereo unspecified)	.	.	-2.0	.	.
COc1ccc(-c2c(C)sc(NC(=O)c3ccnn3C)c2C#N)cc1	4.3	57.2*	25.4*	18.0	-51.6	YIC counter=>50
Cc1nc2ccc(S(=O)(=O)Nc3ccc(-c4nc5cccnc5s4)cc3)cc2s1	55.6*	74.1*	21.5*	.	85.5*	YIC counter=38.5*
CCCn1nc(NC(=O)c2cccs2)c2cc3cccc(C)c3nc21	32.2	63.6*	94.9*	85.1*	27.2
Cc1ccc(-c2nnn(CC(=O)Nc3nnc(C(C)C)s3)n2)cc1	22.2	-1.5	?	2.1	.
c1coc(-c2nc(-c3ccco3)c(-c3ccco3)nc2-c2ccco2)c1	59.8*	51.1*	59.6*	46.3	-37.6	Hck-Nef confirm=i
Cc1c(CCC(=O)O)c(=O)oc2c(C)c3occ(-c4ccc(Cl)cc4)c3cc12	.	.	6.1	.	.
CC(=O)Nc1ccc(S(=O)(=O)Nc2nc3cc4c(cc3nc2Cl)OCCO4)cc1	89.1*	51.0*	10.7	75.4*	36.1
COCCCn1c(C(=O)NCCC2=CCCCC2)cc2c(=O)n3ccccc3nc21	.	.	1.6	.	.
COc1ccc(CCn2c(=N)c(C(=O)NCCN3CCOCC3)cc3c(=O)n4ccccc4nc32)cc1OC	.	.	-0.6	.	.
Cc1nnc(SCC(=O)Nc2nccs2)n1C(C)C	.	.	0.6	.	.
N#Cc1nc(-c2ccco2)oc1NCCc1ccccc1	0.5	0.0	1.8	-0.4	.
O=C(NC1C/C(=N/O)c2cc3c(cc21)OCO3)C(F)(F)F (stereo unspecified)	15.7	1.3	0.6	0.4	.
C=CCn1c(N)c(C(=O)OC(C)CC)c2nc3ccccc3nc21 (stereo unspecified)	30.1	66.0*	34.8*	122.9*	28.1	YIC counter=22.1*
COc1cc(/C=C(\C#N)c2nc3ccccc3[nH]2)cc(Br)c1OCc1ccc(F)cc1	3.9	53.6*	5.2	106.3*	-7.3
Nc1c(C(=O)NCCN2CCOCC2)c2nc3ccccc3nc2n1CCc1ccccc1F	51.5*	70.1*	93.0*	61.3*	24.1	Hck-Nef confirm=i
CC(C)C(=O)N(c1ccc2oc(=O)sc2c1)S(=O)(=O)c1ccccc1	-2.0	57.5*	2.2	63.1*	18.7
C[C@H](CO)N1C[C@H](C)[C@@H](CN(C)S(=O)(=O)c2cccs2)Oc2ccc(NC(=O)Cc3ccccc3)cc2CC1=O	.	.	.	.	.	YIC counter=>50
